Most compounds without a hit are left out; they make up all but 3.4% or so of the library.
M1 ag: human M1 muscarinic receptor agonism; actives 0.33% (n = 360,000); CHO-K1 hM1, Fluo-8 calcium fluorescence, agonist mode; 0% DMSO, 100% acetylcholine EC100; activation, % at 3 µM; P11229;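 active = activation above the run's mean compound activation plus 3 SD, cut at about 16% in these data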;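 also: peak over basal fluorescence ratio within a 140 s kinetic read after compound addition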
Target sequence (P11229 whole entry, looked up): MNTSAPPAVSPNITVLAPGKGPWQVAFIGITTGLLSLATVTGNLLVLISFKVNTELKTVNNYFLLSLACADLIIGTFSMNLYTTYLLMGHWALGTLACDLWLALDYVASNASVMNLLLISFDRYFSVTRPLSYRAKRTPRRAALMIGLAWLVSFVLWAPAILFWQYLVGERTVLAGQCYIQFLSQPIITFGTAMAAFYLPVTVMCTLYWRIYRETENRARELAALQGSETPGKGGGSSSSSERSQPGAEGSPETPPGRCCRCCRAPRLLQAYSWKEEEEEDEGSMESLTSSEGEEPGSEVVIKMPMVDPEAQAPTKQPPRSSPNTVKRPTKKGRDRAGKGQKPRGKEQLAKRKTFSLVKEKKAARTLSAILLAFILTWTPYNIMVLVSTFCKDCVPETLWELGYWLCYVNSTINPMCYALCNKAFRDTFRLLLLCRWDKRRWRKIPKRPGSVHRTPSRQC
TAAR1 ag: agonists of human TAAR1. Q96RJ0. actives 0.99% (n = 360,000). activation, % at 3 µM. CHO RD-HGA16 TAAR1, Fluo-8 calcium fluorescence; vehicle wells 0%, saturating PEA agonist 100%;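 active = activation above the mean activation of all test compounds in the run plus 3 SD, cut at about 38% in these data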
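Repeats: no replicates (n 1) | Material: CHO-derived RD-HGA16 cells with stable Gα16 and human TAAR1 | Technique: Kinetic Fluo-8 calcium fluorescence | Schedule: 17-24 h seeding, 75 min 37 °C dye, 30 min RT | Evaluation: % activation from peak over basal fluorescence ratio, DMSO-to-PEA scaled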
TAAR1 antagonist: antagonists of human TAAR1; Q96RJ0; CHO RD-HGA16 TAAR1, Fluo-8 calcium fluorescence, antagonist; inhibition, % at 3 µM; actives 1.5% (n = 360,000);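 active = inhibition above a per-plate cutoff, the mean inhibition of test compounds on that plate plus 3 SD, cut at about 49% in these data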
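Test system: hTAAR1-expressing CHO RD-HGA16 cells, Gα16-coupled; Probe or stimulus: EC80 β-phenethylamine stimulus; Compound dosing: single nominal final test compound concentration of 3 µM; Timing: 140 s kinetic read after compound, 140 s after agonist; Signal: Fluo-8 calcium-sensitive fluorescence; Measure: % inhibition of agonist calcium response; Controls: DMSO and EC80 PEA controls.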
CHRM1 antagonist: antagonists of human M1 muscarinic receptor; P11229; CHO-K1 hM1, Fluo-8 calcium fluorescence, ACh EC80 antagonist; inhibition, % at 3 µM; actives 1.3% (n = 360,000); AID 588852;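 active = percent inhibition above its own plate's cutoff, namely the mean of that plate's compound wells plus 3 SD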;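 also: peak over basal fluorescence ratio during 140 s after agonist addition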
M1 PAM: potentiates human M1 receptor response to acetylcholine. activation, % at 3 µM. P11229. actives 0.088% (n = 360,000). CHO-K1 hM1, Fluo-8 calcium fluorescence, ACh EC20; 0% = ACh EC20, 100% = maximal ACh. AID 588819; in the data active = activation above about 19%, passing the limit was not always enough
Large screens that a line does not name were inactive.

Cc1c(N=c2scc(-c3ccccc3)n2C)c(=O)n(-c2ccccc2)n1C	CHRM1 antagonist 98
CC1(C(=O)NS(=O)(=O)c2cccc(C#N)c2)CCN1C(=O)C/C=C/c1ccccc1 (stereo unspecified)	none
O=C(Nc1ccccc1)c1nc[nH]c1C(=O)NCCCCCCNC(=O)c1[nH]cnc1C(=O)Nc1ccccc1	none
Cc1csc(NC(=O)C2COc3ccccc3O2)n1 (stereo unspecified)	none
O=C(NCC(c1ccco1)N1CCc2ccccc2C1)c1ccccc1 (stereo unspecified)	none
Cc1ccc(C#CC[N+]2(CC#Cc3ccc(C)cc3)CCCCC2)cc1	CHRM1 antagonist 48
CC1=C(C(=O)N(C)C)CC(CC(=O)NCCCCc2ccccc2)C(=O)N1Cc1ccccc1 (stereo unspecified)	M1 ag 35
CC(C)C[C@H]1COc2ccc(Cl)cc2S(=O)(=O)N1C[C@H](NC(=O)OC(C)(C)C)C(C)C	none (no result: M1 ag, CHRM1 antagonist, M1 PAM)
CCOC(=O)c1sc2nc(CSc3ccccc3)nc(N3CCCN(C)CC3)c2c1C	TAAR1 ag 38
O=C(Nc1cccc(S(=O)(=O)N2CCCCC2)c1)c1ccc(Cl)nc1	none
Nc1nccnc1C(=O)OCC(=O)NC1CCCc2ccccc21 (stereo unspecified)	none
CN(CC(O)COc1ccc(OCC(O)CN(C)C2CCCCC2)cc1)C1CCCCC1 (stereo unspecified)	none
CC1CCN(C(=O)CNC(=O)c2ccc(Cl)cc2Cl)CC1	M1 PAM 22
C=CCN(c1ccccc1)S(=O)(=O)c1ccc(Cl)c(C(=O)OCC(=O)c2[nH]c(C)c(C(C)=O)c2C)c1	TAAR1 antagonist 50, CHRM1 antagonist 31
CC(C)(C)C(=O)N1CCN(c2ccc([N+](=O)[O-])cc2Cl)CC1	none
Cc1cc(C)c[n+](CC(=O)c2ccc(NC(=O)c3ccccc3)cc2)c1	none
CN1CCCCC(NC(=O)CSc2ccccc2)C1=O (stereo unspecified)	none (no result: M1 ag, CHRM1 antagonist, M1 PAM)
COc1ccccc1N(C)S(=O)(=O)c1ccc(C(=O)OCC(=O)NCC(F)(F)F)cc1	none
CC(=O)c1cccc(NC(=O)COC(=O)c2cccc(N3C(=O)c4ccccc4C3=O)c2)c1	TAAR1 antagonist 49
COc1ccc(-c2csc(C(C)(O)c3cccc(F)c3)n2)cn1 (stereo unspecified)	none
COc1cccc(N=Nc2ccc(O)c3ncccc23)c1	M1 ag 24, TAAR1 antagonist 70, CHRM1 antagonist 40
CCCCC1(c2ccc(F)cc2)NC(=O)N(CC(=O)Nc2ccc(N3CCOCC3)cc2)C1=O (stereo unspecified)	M1 ag 16
COc1cc(-c2cc(C(=O)N3CCN(c4ccccn4)CC3)c3ccccc3n2)cc(OC)c1OC	TAAR1 antagonist 50
COCCCNC(=O)c1nnn2c1nc(N)c1cc(Cl)ccc12	none (no result: M1 ag, CHRM1 antagonist, M1 PAM)
CC(C)CC1C(=O)N(Cc2cn(CC3CCCCC3)nn2)CCS(=O)(=O)N1Cc1ccc(-c2ccncc2)cc1 (stereo unspecified)	M1 ag 19
CCC(c1nc2ccccc2[nH]1)n1c(=O)c(-c2cccnc2)nc2ccccc21 (stereo unspecified)	none (no result: M1 ag, CHRM1 antagonist, M1 PAM)
O=[N+]([O-])c1cccc(CN2CCCCCC2)c1	none
Cc1c(NC(=O)/C(C#N)=C\c2cccs2)c(=O)n(-c2ccccc2)n1C	none
O=[N+]([O-])c1ccc(NNC(=S)Nc2ccccc2)cc1	none (no result: TAAR1 ag, TAAR1 antagonist)
COc1ccc(NC(=S)N(CCCN2CCC(C)CC2)Cc2cccs2)cc1	none
CN(CC(O)COC(c1ccccc1)c1ccccc1)C1CCCCC1 (stereo unspecified)	CHRM1 antagonist 30
COc1ccc(-c2cnc3c(NC(C)=O)cc(-c4ccc(C(=O)N5CCOCC5)cc4)cn23)cc1OC	none
COc1ccc(C(c2nnnn2-c2ccc3c(c2)OCCO3)N2CCN(C/C=C/c3ccccc3)CC2)cc1 (stereo unspecified)	CHRM1 antagonist 94
CCOC(=O)c1ccc(NC(=S)NCC(O)c2ccccc2)cc1 (stereo unspecified)	CHRM1 antagonist 34
CCCC#Cc1ccc2c(c1)O[C@@H](CN(C)Cc1ccc3c(c1)OCO3)[C@H](C)CN([C@@H](C)CO)S2(=O)=O	none
C=CCSC1=C(C#N)C(c2ccccc2Cl)C(C(=O)c2cccs2)C(O)(C(F)(F)F)N1 (stereo unspecified)	TAAR1 antagonist 56.1
CCCC(=O)Nc1cccc(-c2nc3ccccc3o2)c1	none
CC(C)Cn1c(SCC(=O)N2CCc3ccccc3C2)nc2cc(Cl)ccc2c1=O	none
Cc1ccc(OCC(=O)Nc2ccc3c(c2)OC(F)(F)O3)c([N+](=O)[O-])n1	CHRM1 antagonist 49
CC(C)(C)c1ccc(C(=O)Nc2ccccc2NC(=O)c2ccco2)cc1	TAAR1 antagonist 49
Cc1cc(N2CCN(CC(C)(C)O)C[C@H]2C)ccc1N1CCN(CC(C)(C)O)[C@@H](C)C1	none (no result: M1 ag, CHRM1 antagonist, M1 PAM)
Cc1ccc(NC(=O)CN2CCc3cc4c(cc3C2C)OCCCO4)cc1C (stereo unspecified)	none
O=C1NN=C2CCCCCCC12 (stereo unspecified)	CHRM1 antagonist 98
Cc1cc(C)c(OCC(=O)Nc2nc3ccccc3[nH]2)c(C)c1	TAAR1 ag 42, TAAR1 antagonist 49
Cc1ccc(C)c(C(O)c2ncc(-c3ccc(C(F)(F)F)cc3)[nH]2)c1 (stereo unspecified)	TAAR1 antagonist 49
CCOC(=O)c1[nH]ncc1CN1CCCC(C(=O)c2ccc(C(C)(C)C)cc2)C1 (stereo unspecified)	CHRM1 antagonist 38
Nc1ccccc1SC1CC(=O)N(c2ccc(Cl)c(Cl)c2)C1=O (stereo unspecified)	TAAR1 antagonist 59
CC1CCN(CCOCCOc2ccc(Br)cc2Cl)CC1	CHRM1 antagonist 45
CCCCN(C)CCCNC(=O)c1ccc2c(c1)N(CC)C(=O)c1ccccc1S2=O (stereo unspecified)	CHRM1 antagonist 47
Cc1c(C(=O)N2CCCCC2)c(S(=O)(=O)NCCc2ccccc2)c(C)n1C	none
CN(C)S(=O)(=O)c1cccc(C(=O)OCC(=O)Nc2sccc2C(N)=O)c1	TAAR1 ag 41.4, TAAR1 antagonist 74.8, CHRM1 antagonist 37.2
Oc1cccc(Nc2nc(O)c(/C=C3\C=Nc4ccccc43)s2)c1	none
COc1ccc(/C=C2\CN(Cc3ccccc3)C/C(=C\c3ccc(OC)cc3OC)C2=O)c(OC)c1	TAAR1 antagonist 57, CHRM1 antagonist 29
CCOC(=O)C1(C)CCN1C(=O)c1cccs1 (stereo unspecified)	none
